Measurements taken from ChEMBL document CHEMBL3526056, “Characterization of in vitro glucuronidation clearance of a range of drugs in human kidney microsomes: comparison with liver and intestinal glucuronidation and impact of albumin” (Drug Metab Dispos, 2012).

Legend:
[1] = Fraction unbound in human liver microsomes at 5 uM after 30 to 60 mins by LC-MS/MS analysis
[2] = Glucuronidation clearance in human liver microsomes in presence of bovine serum albumin; format: ADME
[3] = Ratio of unbound intrinsic glucuronidation clearance in human kidney microsomes in presence of 2% bovine serum albumin to unbound intrinsic glucuronidation clearance in human kidney microsomes in absence of bovine serum albumin; format: ADME, microsome
Method in brief: (§1)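 Ratios of mean scaled unbound CLint,UGT (per g tissue) between tissues, or between with and without BSA. Microsomal depletion assays at 1 μM, or 5 μM for propofol, in pH 7.1 phosphate at 37°C, read by LC-MS/MS. Kidney and liver n = 3, intestine n = 1, each in duplicate.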

[4] = Glucuronidation clearance in human liver microsomes; format: ADME
[5] = Clearance in iv dosed human; format: ADME, organism-based; conditions: in vivo
[6] = Ratio of unbound intrinsic glucuronidation clearance in human intestinal microsomes in presence of 2% bovine serum albumin to unbound intrinsic glucuronidation clearance in human intestinal microsomes in absence of bovine serum albumin; format: ADME, Intestine, Microsome; method in brief: as §1
[7] = Fraction unbound in human kidney microsomes at 5 uM after 30 to 60 mins by LC-MS/MS analysis in presence of 2% bovine serum albumin
[8] = test system: Liver microsome; assay: Fraction metabolized glucuronidation in human liver microsomes in presence of UDP-glucuronosyltransferase; format: ADME
[9] = Fraction unbound in human plasma
[10] = Ratio of drug level blood to plasma in human; format: ADME; conditions: blood and plasma
[11] = test system: Liver microsome; assay: Fraction metabolized glucuronidation in human liver microsomes in presence of UDP-glucuronosyltransferase and bovine serum albumin; format: ADME
[12] = test system: Liver microsome; assay: Ratio of unbound intrinsic glucuronidation clearance in human liver microsomes in presence of 2% bovine serum albumin to unbound intrinsic glucuronidation clearance in human liver microsomes in absence of bovine serum albumin; format: ADME; method in brief: as §1
[13] = Fraction unbound in human kidney microsomes at 5 uM after 30 to 60 mins by LC-MS/MS analysis
[14] = Fraction unbound in human intestinal microsomes at 5 uM after 30 to 60 mins by LC-MS/MS analysis

Structure (SMILES): CC(C)c1cccc(C(C)C)c1O [PROPOFOL]
- fraction unbound at 5 µM [1]: 0.69
- CLhep predicted [2]: 14.7 mL/min/kg
- Ratio [3]: 1.6
- CLhep predicted [4]: 3.88 mL/min/kg
- clearance [5]: 27.7 mL/min/kg
- Ratio [6]: 1.6
- fraction unbound at 5 µM [7]: 0.25
- Drug metabolism [8]: 0.14
- fraction unbound [9]: 0.015
- blood plasma ratio [10]: 0.88
- Drug metabolism [11]: 0.53
- Ratio [12]: 1.6
- fraction unbound at 5 µM [13]: 0.69
- fraction unbound at 5 µM [14]: 0.69
